Data on 60 compounds can be found in ChEMBL document CHEMBL4368911, “Metal-Binding Pharmacophore Library Yields the Discovery of a Glyoxalase 1 Inhibitor” (J Med Chem, 2019).

In data set [1] the target is T1, Lactoylglutathione lyase (Homo sapiens, UniProt Q04760). Nature of the data set: Inhibition recombinant human N-terminal 6His-tagged GLO1 (2 to 184 residues) expressed in Escherichia coli using MG as substrate preincubated for 15 to 20 mins followed by substrate addition and measured every 1 min for 8 mins. Summed up: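 Recombinant human GLO1, 40 ng per well, preincubated 15–20 min with inhibitor in 100 mM sodium phosphate pH 7.0. Substrate was GSH + MG hemithioacetal, premixed 20 min at room temperature; DMSO ≤5% final. Absorbance at 240 nm read every 1 min for 8 min. Rates compared with no-inhibitor controls after background subtraction. Chugai-1 as reference.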
Target sequence in this assay (Q04760 whole entry, the tested form may be a part): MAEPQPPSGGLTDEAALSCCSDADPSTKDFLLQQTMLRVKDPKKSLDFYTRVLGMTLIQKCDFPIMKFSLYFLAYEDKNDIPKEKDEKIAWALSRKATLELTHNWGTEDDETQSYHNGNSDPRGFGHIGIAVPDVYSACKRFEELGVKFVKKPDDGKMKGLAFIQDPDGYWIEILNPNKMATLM

Data set [2] in a line: Toxicity in FVB/NJ mouse at =>50 mg/kg, ip. The data set is classed as organism-based. The following applies: in vivo. In short, it runs like this:
(§1)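 Toxicity in mice judged by observation after i.p. dosing.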

In data set [3] the test system is Mus musculus. Nature of the data set: Antidepressant-like activity in FVB/NJ mouse assessed as reduction in immobility at 12.5 mg/kg, ip measured after 120 mins by forced swim test. Format: functional, organism-based. In short, it runs like this:
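Mice 108–148 days old, 12 h light–dark cycle, tested in the light phase. Each mouse got vehicle (8% DMSO, 18% Tween, […]) on one day and drug on the other, i.p., counterbalanced, about 3 weeks apart. FST run 2 h post-injection: 6 min in a bucket filled 48 cm with 23–25 water. Immobility time analysed by ANOVA with sex and test order as factors.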

The nature of data set [4]: Drug uptake in FVB/NJ mouse brain at 25 mg/kg, ip measured after 30 mins post dose by LC-MS/MS analysis. The data set is classed as ADME, organism-based. The conditions noted are these: read-out: Drug uptake. Summed up: (§2)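 Single i.p. dose, then brain sampled at 30, 60, 120 or 240 min, n = 3 per time point. Mice anesthetized with isoflurane and perfused with PBS through the left ventricle. Brains minced, extracted with acetonitrile, bead-homogenized, centrifuged and filtered. LC-MS/MS against an 11-point calibration (5–5000 ng/mL) spiked into blank brain. Median reported as ng/mg wet brain.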

A short description of data set [5]: Drug uptake in FVB/NJ mouse brain at 12.5 mg/kg, ip measured after 60 mins post dose by LC-MS/MS analysis. Format: ADME, organism-based. The conditions noted are these: read-out: Drug uptake. Summed up: as §2
A short description of data set [6]: Drug uptake in FVB/NJ mouse brain at 25 mg/kg, ip measured after 240 mins post dose by LC-MS/MS analysis. Format: ADME, organism-based. The following applies: read-out: Drug uptake. In short, it runs like this: as §2
The nature of data set [7]: Drug uptake in FVB/NJ mouse brain at 12.5 mg/kg, ip measured after 30 mins post dose by LC-MS/MS analysis. The data set is classed as ADME, organism-based. The following applies: read-out: Drug uptake. Summed up:
as §2

The nature of data set [8]: Toxicity in FVB/NJ mouse up to 100 mg/kg, ip. Format: organism-based. The conditions noted are these: in vivo. In short, it runs like this: as §1
Data set [9] in a line: Drug uptake in FVB/NJ mouse brain at 25 mg/kg, ip measured after 120 mins post dose by LC-MS/MS analysis. The data set is classed as ADME, organism-based. The conditions noted are these: read-out: Drug uptake. Summed up: as §2
The nature of data set [10]: Drug uptake in FVB/NJ mouse brain at 25 mg/kg, ip measured after 60 mins post dose by LC-MS/MS analysis. The data set is classed as ADME, organism-based. The following applies: read-out: Drug uptake. Summed up:
as §2

Data set [11] concerns Mus musculus. Nature of the data set: In-vivo inhibition of GLO1 in FVB/NJ mouse assessed as increase in methylglyoxal accumulation at 12.5 mg/kg, ip measured at 240 mins post dose by LC-MS/MS analysis relative to control. The data set is classed as functional. The following applies: in the assay text read “25 mg/kg” for “12.5 mg/kg”. In short, it runs like this: (§3)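 Brain MG measured 30–240 min after i.p. dosing and compared with vehicle-treated mice. Brains taken after PBS perfusion under isoflurane, then acetonitrile extraction, homogenization, centrifugation and filtration. LC-MS/MS quantified against an 11-point calibration (5–5000 ng/mL) in blank brain matrix. Expressed per mg brain tissue.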

Data set [12] is described as follows: Drug uptake in FVB/NJ mouse brain at 12.5 mg/kg, ip measured after 240 mins post dose by LC-MS/MS analysis. Format: ADME, organism-based. The conditions noted are these: read-out: Drug uptake. Summed up: as §2
A short description of data set [13]: Drug uptake in FVB/NJ mouse brain at 12.5 mg/kg, ip measured after 120 mins post dose by LC-MS/MS analysis. The data set is classed as ADME, organism-based. The conditions noted are these: read-out: Drug uptake. In short, it runs like this:
as §2

The test system of data set [14] is Mus musculus. Nature of the data set: In-vivo inhibition of GLO1 in FVB/NJ mouse assessed as increase in methylglyoxal accumulation at 12.5 mg/kg, ip measured at 30 mins post dose by LC-MS/MS analysis relative to control. Format: functional. In short, it runs like this:
as §3

In data set [15] the target is T1, Lactoylglutathione lyase. Nature of the data set: Inhibition of human GLO1.
Target sequence in this assay (Q04760 whole entry, the tested form may be a part): as above
The target of data set [16] is T1, Lactoylglutathione lyase. Nature of the data set: Inhibition recombinant human N-terminal 6His-tagged GLO1 (2 to 184 residues) expressed in Escherichia coli at 50 uM using MG as substrate preincubated for 15 to 20 mins followed by substrate addition and measured every 1 min for 8 mins.
Target sequence in this assay (Q04760 2-184 limits assumed): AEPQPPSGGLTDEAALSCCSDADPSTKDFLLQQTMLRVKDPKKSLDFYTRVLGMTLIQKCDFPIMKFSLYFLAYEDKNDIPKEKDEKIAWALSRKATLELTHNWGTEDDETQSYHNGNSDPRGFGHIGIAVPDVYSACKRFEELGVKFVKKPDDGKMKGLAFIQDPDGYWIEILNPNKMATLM

Activity calls are given as the source filed them. No cut-off for these calls is given here. Bounds are passed on as bounds.

By IC50 is commonly meant the point on the concentration scale where inhibition reaches its midpoint. By Ki is commonly meant the equilibrium dissociation constant of an inhibitor or competing ligand from its target. One may read the inhibition as the change of the read-out against control, counted positive when it falls.

For `CNS(=O)(=O)c1cccc2cccnc12`, at Lactoylglutathione lyase [1], the IC50 was greater than 200 µM. Regarding `CS(=O)(=O)Nc1ccc(-c2ccc(Cl)cc2)c2cccnc12`, at Lactoylglutathione lyase [1], the concentration for half-maximal inhibition (IC50) amounted to 6.2 µM. Turning to `O=S(=O)(Nc1ccc(CCc2ccccc2)c2cccnc12)c1ccccn1`, the half-inhibitory concentration (IC50) on Lactoylglutathione lyase [1] was determined as 0.79 µM. In the case of `COc1cc(OC)cc(-c2ccc(NS(=O)(=O)c3ccccn3)c3ncccc23)c1`, on Lactoylglutathione lyase [1], the half-maximal inhibitory concentration (IC50) was 1.19 µM. For the compound `O=S(=O)(Nc1ccc(-c2ccccc2)c2cccnc12)c1ccccn1`, on Lactoylglutathione lyase [1], the IC50 is 0.5 µM. Take `CS(=O)(=O)Nc1ccc(-c2ccccc2)c2cccnc12`: the IC50 at Lactoylglutathione lyase [1] came out at 11.5 µM. As for `O=S(=O)(Nc1ccc(-c2cccc(Cl)c2)c2cccnc12)c1ccccn1`, the concentration for half-maximal inhibition (IC50) at Lactoylglutathione lyase [1] turned out to be 0.37 µM. The same measure, in the same setting: with `CS(=O)(=O)Nc1ccc(-c2ccc(F)c(F)c2)c2cccnc12` the figure was 13.9 µM; with `O=S(=O)(Nc1cc(CCc2ccc(F)cc2)cc2cccnc12)c1ccccn1`, 1.32 µM; with `COc1cccc(S(=O)(=O)Nc2cccc3cccnc23)c1`, 6.9 µM. Still for that read-out and setting: as for `O=C1Cc2cc(S(=O)(=O)Nc3cccc4cccnc34)ccc2N1`, the figure is 6.6 µM. On to `O=S(=O)(Nc1ccc(-c2ccc(Cl)cc2)c2cccnc12)c1ccccn1`, for which, at Lactoylglutathione lyase [1], the IC50 turned out to be 0.48 µM. Besides, the Activity entry in data set [2] is on record as “Toxic”. In the case of `CC(=O)Nc1cccc2cccnc12`, at Lactoylglutathione lyase [1], the IC50 was greater than 200 µM.

Take `Cn1cnc(S(=O)(=O)Nc2cccc3cccnc23)c1`: the concentration for half-maximal inhibition (IC50) at Lactoylglutathione lyase [1] came out at 5.5 µM. Consider `CC(C)S(=O)(=O)Nc1cccc2cccnc12`, for which the IC50 at Lactoylglutathione lyase [1] was greater than 20 µM. For the compound `CS(=O)(=O)Nc1cccc2ncccc12`, the IC50 at Lactoylglutathione lyase [1] is greater than 200 µM. `COc1ccc(-c2ccc(NS(=O)(=O)c3ccccn3)c3ncccc23)cc1`: the IC50 on Lactoylglutathione lyase [1] is 0.64 µM. The same measure, in the same setting: with `CS(=O)(=O)Nc1cccc2ccncc12` the figure was greater than 200 µM; with `O=S(=O)(Nc1cc(CCc2ccccc2)cc2cccnc12)c1ccccn1`, 1.21 µM; with `O=S(=O)(Nc1cccc2cccnc12)c1cccnc1`, 11.2 µM. Consider `CCCCS(=O)(=O)Nc1cccc2cccnc12`, for which the IC50 on Lactoylglutathione lyase [1] is greater than 20 µM.

For `O=S(=O)(Nc1cccc2cccnc12)c1ccccc1`, the 50% inhibitory concentration (IC50) on Lactoylglutathione lyase [1] is 8.5 µM. Same read-out and setting: as for `N#Cc1ccc(S(=O)(=O)Nc2cccc3cccnc23)cc1`, the figure is 6.6 µM. Turning to `CS(=O)(=O)Nc1ccc(-c2ccc3c(c2)OCO3)c2cccnc12`, at Lactoylglutathione lyase [1], the half-inhibitory concentration (IC50) worked out at 11.2 µM. As to `Cc1ccc2cccc(NS(C)(=O)=O)c2n1`, the 50% inhibitory concentration (IC50) at Lactoylglutathione lyase [1] is 43 µM.

As for `COc1ccc(S(=O)(=O)Nc2cccc3cccnc23)cc1`, the half-inhibitory concentration (IC50) at Lactoylglutathione lyase [1] was determined as 7 µM. In the case of `COc1cc(CCc2cc(NS(=O)(=O)c3ccccn3)c3ncccc3c2)cc(OC)c1`, in the data set on Mus musculus [3], the result was Active. The concentration at 0.5 h in [4] came to 400 ng/g; in [7] it was 2100 ng/g. Further, the concentration at 1 h was found to be 14400 ng/g in data set [5] and 6700 ng/g in [10]. The concentration at 4 h in data set [6] was determined as 8300 ng/g; in data set [12], 2200 ng/g. In [8], the Activity result is “Non-Toxic”. Besides, the IC50 on Lactoylglutathione lyase [1] was in the range of 0.46 to 0.463 µM. The results for the concentration at 2 h in data set [9] and in [13] were 18900 ng/g and 6000 ng/g, respectively. Besides, the “fold change (FC)” value with Mus musculus [11] was 13; in the data set on Mus musculus [14], 11.

For `COc1ccccc1S(=O)(=O)Nc1cccc2cccnc12`, at Lactoylglutathione lyase [1], the IC50 is greater than 20 µM. Still for that read-out and setting: with `O=S(=O)(Nc1ccc(-c2ccc(Cl)c(Cl)c2)c2cccnc12)c1ccccn1` the figure was 0.54 µM. As to `COC(=O)c1c(C)cc(Oc2cc(C)cc(O)c2O)cc1O`, on Lactoylglutathione lyase [15], the inhibition constant (Ki) was determined as 0.23 µM. With `CS(=O)(=O)Nc1cccc2cccnc12`, the inhibition at Lactoylglutathione lyase [16] is greater than 50%. In addition, the IC50 at Lactoylglutathione lyase [1] came out at 18.5 µM. `O=S(=O)(Nc1cccc2cccnc12)c1cccs1`: on Lactoylglutathione lyase [1], the IC50 stood at 4.9 µM.

`CC(C)(C)c1ccc(S(=O)(=O)Nc2cccc3cccnc23)cc1`: the IC50 at Lactoylglutathione lyase [1] came out at 4.2 µM. Turning to `CS(=O)(=O)Nc1ccc(-c2cncnc2)c2cccnc12`, the IC50 at Lactoylglutathione lyase [1] is greater than 20 µM. On the same count and under the same terms, with `O=S(=O)(CCc1ccccc1)Nc1cccc2cccnc12` the figure was 8.7 µM.

With `O=S(=O)(Nc1cccc2cccnc12)c1ccccn1`, the half-maximal inhibitory concentration (IC50) on Lactoylglutathione lyase [1] worked out at 1.3 µM. The same measure, in the same setting: with `CS(=O)(=O)Nc1ccc(-c2cccs2)c2cccnc12` the figure was 15.4 µM. The same measure, in the same setting: as for `CSc1nc2ccc(S(=O)(=O)Nc3cccc4cccnc34)cc2s1`, the figure is 3.9 µM.

For the compound `N#Cc1cccc(S(=O)(=O)Nc2cccc3cccnc23)c1`, the IC50 at Lactoylglutathione lyase [1] is 7.3 µM. Same read-out and setting: with `Cc1ccc2cccc(NS(=O)(=O)c3ccccc3)c2n1` the figure was 14.5 µM. On to `Cn1cc(S(=O)(=O)Nc2cccc3cccnc23)cn1`, for which the IC50 on Lactoylglutathione lyase [1] is greater than 20 µM.

As for `O=S(=O)(CCCc1ccccc1)Nc1cccc2cccnc12`, the IC50 at Lactoylglutathione lyase [1] stood at 4.6 µM. Still for that read-out and setting: with `CS(=O)(=O)Nc1ccc(N2CCCCC2)c2cccnc12` the figure was greater than 100 µM; with `O=S(=O)(Nc1ccc(-c2ccc(F)cc2)c2cccnc12)c1ccccn1`, 0.72 µM. The same measure, in the same setting: as for `COc1ccc(-c2ccc(NS(=O)(=O)c3ccccn3)c3ncccc23)cc1Cl`, the figure is 0.59 µM; as for `O=S(=O)(Nc1ccc(CCc2ccc(F)cc2)c2cccnc12)c1ccccn1`, 0.79 µM.

Take `O=S(=O)(Nc1cccc2cccnc12)c1ccc(F)cc1`: the IC50 at Lactoylglutathione lyase [1] came out at 7.5 µM.

For `O=S(=O)(Cc1ccccc1)Nc1cccc2cccnc12`, the 50% inhibitory concentration (IC50) on Lactoylglutathione lyase [1] stood at 7.6 µM. `CS(=O)(=O)Oc1cccc2cccnc12`: the half-maximal inhibitory concentration (IC50) on Lactoylglutathione lyase [1] was greater than 200 µM. Still for that read-out and setting: with `CS(=O)(=O)Nc1ccc(N2CCOCC2)c2cccnc12` the figure was greater than 100 µM; with `O=S(=O)(Nc1cccc2cccnc12)C1CCCCC1`, greater than 20 µM; with `O=S(=O)(Nc1cccc2cccnc12)c1ccc(F)c(F)c1`, 5.7 µM. Consider `COc1cccc(-c2ccc(NS(=O)(=O)c3ccccn3)c3ncccc23)c1`, for which the IC50 on Lactoylglutathione lyase [1] worked out at 1.04 µM. Still for that read-out and setting: as for `O=S(=O)(Nc1cccc2cccnc12)c1ccc2c(c1)OCO2`, the figure is 6.1 µM; as for `O=S(=O)(Nc1cccc2cccnc12)C1CC1`, greater than 20 µM; as for `O=S(=O)(Nc1cccc2cccnc12)c1ccc2ncsc2c1`, 3.9 µM. `CS(=O)(=O)Nc1ccc(-c2ccco2)c2cccnc12`: the half-inhibitory concentration (IC50) on Lactoylglutathione lyase [1] was found to be 11.9 µM.

Regarding `O=S(=O)(Nc1cccc2cccnc12)c1ccc2ccccc2c1`, the IC50 at Lactoylglutathione lyase [1] is 3.6 µM. Still for that read-out and setting: with `CS(=O)(=O)Nc1ccc(-c2ccncc2)c2cccnc12` the figure was greater than 20 µM; with `N#Cc1ccccc1S(=O)(=O)Nc1cccc2cccnc12`, greater than 20 µM.
